Measured values collected from several papers.
Each line is one published result; the experiments were not run side by side.
MRGPRX2: Mas-related G-protein coupled receptor member X2 (MRGPRX2, Homo sapiens, UniProt Q96LB1)

SMILES | target | assay | setting | quantity | value
CCCC[C@H](NC(=O)[C@H](CO)NC(C)=O)C(=O)N[C@@H](Cc1ccccc1)C(=O)N[C@@H](CO)C(=O)N[C@@H](CO)C(=O)N[C@@H](CC(N)=O)C(=O)N[C@@H](CCCNC(=N)N)C(=O)N[C@@H](CCC(N)=O)C(=O)N[C@@H](CCCCN)C(=O)N[C@H](C(=O)N[C@@H](CC(C)C)C(=O)N[C@@H](CCC(=O)O)C(=O)N[C@@H](CCCNC(=N)N)C(=O)N[C@H](C(=O)N[C@@H](CCC(=O)O)C(=O)N[C@H](C(=O)N[C@@H](CC(C)C)C(=O)N[C@@H](CC(N)=O)C(=O)N[C@@H](CCC(N)=O)C(=O)N[C@@H](CCC(=O)O)C(=O)N[C@@H](Cc1c[nH]c2ccccc12)C(=O)N[C@@H](CCCCN)C(=O)N[C@@H](CCC(N)=O)C(=O)N[C@@H](CCCNC(=N)N)C(N)=O)[C@@H](C)CC)[C@@H](C)O)[C@@H](C)CC | MRGPRX2 | calcium signal, agonist | – | EC50 | > 20 µM
CC(C)=CCc1c(O)cc2c(c1O)C(=O)C[C@@H](c1ccc(O)cc1)O2 | Cytochrome P450 1A1 (CYP1A1, Homo sapiens, UniProt P04798) | enzyme activity, inhibitor, fluorescence | 15 min, pH 7.4 | Ki | 0.59 µM
CC(=O)C1=CC[C@H]2[C@@H]3CCC4=CC(=O)CC[C@]4(C)[C@H]3CC[C@]12C | Steroid 17-alpha-hydroxylase/17,20 lyase (CYP17A1, Homo sapiens, UniProt P05093) | binding, absorbance | – | Kd | 0.54 µM
CC(C)C[C@H](NC(=O)[C@H](Cc1ccccc1)NC(=O)c1cnccn1)B(O)O | Cathepsin G (CTSG, Homo sapiens, UniProt P08311) | enzyme activity, inhibitor | – | IC50 | 36 µM
CC[C@H](C)[C@H](NC(=O)[C@@H]1CCCN1C(C)=O)C(=O)N[C@@H](CCC(=O)O)C(=O)N[C@H](C(=O)N[C@@H](CS)C(=O)N[C@@H](CCSC)C(=O)N[C@@H](Cc1ccc(O)cc1)C(=O)N[C@@H](CCCNC(=N)N)C(=O)N[C@@H](CCC(=O)O)C(=O)N1CCC[C@H]1C(N)=O)C(C)C | MRGPRX2 | calcium signal, agonist | – | EC50 | > 20 µM
COc1cc(C(=O)N2CC[C@@H](O)[C@@H](N)C2)cc2nc(-c3cc4ccccc4n3CC3CC3)n(C)c12 | Vasopressin V1a receptor (AVPR1A, Homo sapiens, UniProt P37288) | calcium signal, antagonist, fluorescence | – | IC50 | 25.1 µM
Cc1c(Cc2cccc(N(C)S(=O)(=O)CCCN3CCN(c4ccc(Nc5c(C(N)=O)cnc6ccc(-c7cnc8ccccc8c7)cc56)cc4C(F)(F)F)CC3)c2)c(=O)oc2cc(OC(=O)N(C)C)ccc12 | Dual specificity mitogen-activated protein kinase kinase 1 (MAP2K1, Homo sapiens, UniProt Q02750) | enzyme activity, inhibitor, mobility shift | – | IC50 | 4.97 µM
COC(=O)Nc1nc2cc(C(=O)c3ccc(F)cc3)ccc2[nH]1 | Vascular endothelial growth factor receptor 2 (KDR, Homo sapiens, UniProt P35968) | enzyme activity, inhibitor, TR-FRET | – | IC50 | 0.47 µM
